Laboratory results published in ChEMBL document CHEMBL3856229, “Hybrid Antibiotic Overcomes Resistance in P. aeruginosa by Enhancing Outer Membrane Penetration and Reducing Efflux” (J Med Chem, 2016).

Key:
Pseudomonas aeruginosa [1] = experiment: Antibacterial activity against multidrug-resistant/tobramycin-susceptible Pseudomonas aeruginosa isolate 83182; assay type: functional
Escherichia coli [2] = experiment: Antibacterial activity against fluoroquinolone resistant Escherichia coli isolate 95882 harboring beta-lactamase KPC-3/TEM-1; assay type: functional
Escherichia coli [3] = experiment: Antibacterial activity against fluoroquinolone resistant Escherichia coli isolate ECMH01 harboring beta-lactamase NDM-1; assay type: functional
Escherichia coli [4] = experiment: Antibacterial activity against fluoroquinolone resistant Escherichia coli isolate N-10-1631 harboring beta-lactamase CTX-M-15/OXA-1; assay type: functional
Pseudomonas aeruginosa [5] = experiment: Potentiation of ciprofloxacin induced antibacterial activity against multidrug/extremely drug-resistant Pseudomonas aeruginosa isolate PA259-96918 assessed as ciprofloxacin MIC at <= […] ug/ml (reference value: […] ug/ml); assay type: functional
Pseudomonas aeruginosa [6] = experiment: Potentiation of ciprofloxacin induced antibacterial activity against multidrug/extremely drug-resistant Pseudomonas aeruginosa isolate PA262-101856 assessed as ciprofloxacin MIC at <= […] ug/ml (reference value: […] to […] ug/ml); assay type: functional
Pseudomonas aeruginosa [7] = experiment: Antibacterial activity against Pseudomonas aeruginosa PAO1 assessed as fractional inhibitory concentration index after 18 hrs in presence of trimethoprim by checkerboard method; assay type: functional
In short: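 Checkerboard combinations of the hybrid with each partner antibiotic were tested against P. aeruginosa PAO1. Interaction is expressed as the fractional inhibitory concentration (FIC) index: ≤0.5 means synergy, 1–2 no interaction, ≥4 antagonism.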

[8] = Cytotoxicity against human DU145 cells assessed as reduction in cell viability after 48 hrs by MTS assay; assay type: toxicity, cell-based, DU-145
[9] = Cytotoxicity against human JIMT1 cells assessed as reduction in cell viability after 48 hrs by MTS assay; assay type: toxicity, cell-based, JIMT-1

## COc1c(N2C[C@@H]3CCCN(CCCCCCCCCCCCO[C@@H]4[C@@H](O[C@H]5O[C@H](CO)[C@@H](O)[C@H](N)[C@H]5O)[C@H](N)C[C@H](N)[C@H]4O[C@H]4O[C@H](CN)[C@@H](O)C[C@H]4N)[C@@H]3C2)c(F)cc2c(=O)c(C(=O)O)cn(C3CC3)c12.Cl.Cl.Cl.Cl.Cl
Pseudomonas aeruginosa [1]
  MIC: 8 µg/mL
Escherichia coli [2]
  MIC: ≥ 64 µg/mL
Escherichia coli [3]
  MIC: ≥ 64 µg/mL
Escherichia coli [4]
  MIC: ≥ 64 µg/mL
Pseudomonas aeruginosa [5]
  MIC: < 1 µg/mL
Pseudomonas aeruginosa [6]
  MIC: 1 µg/mL
Pseudomonas aeruginosa [7]
  fractional inhibitory concentration index (FICI): 0.25
[8]
  CC50 at 48 h: > 30 µM
[9]
  CC50 at 48 h: > 30 µM
